Three molecules from ChEMBL document CHEMBL3608281, “Synthesis and biological evaluation of novel 3,9-substituted β-carboline derivatives as anticancer agents” (Bioorg Med Chem Lett, 2015) can be followed below.

In assay [1] the test system is HL-60. The assay can be described thus: Cytotoxicity against human HL60 cells. It is filed as functional, cell-based.
The subject of assay [2] is COLO 205. Put plainly: Cytotoxicity against human COLO205 cells. It is filed as functional, cell-based.
Another assay deals with MCF7. The assay can be described thus: Cytotoxicity against human MCF7 cells. The format is functional, cell-based.
The test system of the next assay is SK-OV-3. Put plainly: Cytotoxicity against human SKOV3 cells incubated for 48 hrs by MTT assay. The note with it: SK-OV-3, 48 h. It is filed as functional, cell-based. In short, it runs like this: (§1)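 Human tumour lines (HL-60 leukemia, Hep3B liver, H460 lung, A498 renal, COLO205 colon, 2774 and SK-OV-3 ovarian) and normal Detroit 551 skin fibroblasts were exposed to a range of concentrations for 48 h. IC50 is the concentration giving 50% proliferation inhibition, as the mean of three independent determinations.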
(Tetrazolium assays rely on reduction of a dye to a coloured formazan, in cell work by metabolically active cells.)

For assay [3], the system named is HL-60. The assay can be described thus: Induction of cell cycle arrest in human HL60 cells assessed as accumulation at G2/M phase at 5 uM incubated for 48 hrs by propidium iodide staining based flow cytometry (reference value: 16.77%). It is filed as functional.
Assay [4] can be described thus: Cytotoxicity against human Hep3B cells incubated for 48 hrs by MTT assay. The format is functional, cell-based, Hep 3B2. In short, it runs like this: as §1
Assay [5] relates to HL-60. The assay can be described thus: Increase in DR5 protein expression in human HL60 cells at 5 uM incubated for 24 hrs and 48 hrs by Western blotting method. The format is functional, cell-based. In short, it runs like this:
(§2)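 HL-60 cells were exposed to 5 μM for 24 and 48 h. Lysates were immunoblotted for Fas, DR4, DR5, FasL, TRAIL, Bax, Bcl-2, caspase-9, caspase-3 and PARP (cleavage), with β-actin as loading control.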
In general terms: Immunoblotting shows a protein as a band on a membrane.

Assay [6] has as its system HL-60. Put plainly: Induction of apoptosis in human HL60 cells assessed as induction of Apaf-1 protein release into cytosol at 5 uM incubated for 24 hrs and 48 hrs by Western blotting method. The format is functional, cell-based.
Assay [7] concerns HL-60. The assay can be described thus: Induction of cell morphology changes in human HL60 cells assessed as induction of nuclear shrinkage at 5 uM incubated for 24 hrs by a phase-contrast microscopy. The format is functional, cell-based. The method, boiled down:
(§3)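 HL-60 cells were treated at 1, 5 and 10 μM for 24 h and 48 h and examined microscopically for nuclear shrinkage and apoptotic bodies.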

The test system of assay [8] is HL-60. The assay can be described thus: Induction of apoptosis in human HL60 cells assessed as increase in Bax protein level at 5 uM incubated for 24 hrs and 48 hrs by Western blotting method. The format is functional, cell-based. In short, it runs like this: as §2
The test system of assay [9] is HL-60. The assay can be described thus: Induction of cell cycle arrest in human HL60 cells assessed as accumulation at S phase at 10 uM incubated for 48 hrs by propidium iodide staining based flow cytometry (reference value: 43.72%). It is filed as functional. A general note: A flow cytometer gives signals particle by particle.
The subject of assay [10] is HL-60. The assay can be described thus: Induction of apoptosis in human HL60 cells assessed as induction of endonuclease-G protein release into cytosol at 5 uM incubated for 24 hrs and 48 hrs by Western blotting method. It is filed as functional, cell-based.
The subject of another assay is A498. The assay can be described thus: Cytotoxicity against human A498 cells incubated for 48 hrs by MTT assay. It is filed as functional, cell-based. Conditions: A498, 48 h.
Assay [11] relates to COLO 205. The assay can be described thus: Cytotoxicity against human COLO205 cells incubated for 48 hrs by MTT assay. It is filed as functional, cell-based. The note with it: COLO 205, 48 h. The method, boiled down:
as §1

The nature of assay [12]: Cytotoxicity against human 2774 cells incubated for 48 hrs by MTT assay. The format is functional, cell-based. In short, it runs like this:
as §1

Assay [13] concerns HL-60. Put plainly: Increase in Fas protein expression in human HL60 cells at 5 uM incubated for 24 hrs and 48 hrs by Western blotting method. The format is functional, cell-based. In short, it runs like this:
as §2

Assay [14] deals with HL-60. Put plainly: Induction of cell cycle arrest in human HL60 cells assessed as accumulation at G2/M phase at 10 uM incubated for 48 hrs by propidium iodide staining based flow cytometry (reference value: 16.77%). It is filed as functional.
Assay [15] has as its system HL-60. Put plainly: Induction of apoptosis in human HL60 cells assessed as late apoptotic cells level at 5 uM incubated for 48 hrs by annexin V/propidium iodide staining based flow cytometry (reference value: 0.4%). The format is functional.
Assay [16] deals with HL-60. Put plainly: Induction of cell cycle arrest in human HL60 cells assessed as accumulation at subG1 phase at 10 uM incubated for 48 hrs by propidium iodide staining based flow cytometry (reference value: 2.5%). The format is functional.
In assay [17] the test system is HL-60. The assay can be described thus: Induction of cell cycle arrest in human HL60 cells assessed as accumulation at subG1 phase at 5 uM incubated for 48 hrs by propidium iodide staining based flow cytometry (reference value: 2.5%). It is filed as functional.
A short description of assay [18]: Cytotoxicity against human H460 cells incubated for 48 hrs by MTT assay. The note with it: NCI-H460, 48 h. The format is functional, cell-based. The method, boiled down: as §1
Assay [19] concerns HL-60. The assay can be described thus: Induction of apoptosis in human HL60 cells assessed as reduction in Bcl-2 protein level at 5 uM incubated for 24 hrs and 48 hrs by Western blotting method. The format is functional, cell-based. The method, boiled down: as §2
Assay [20] has as its system HL-60. Put plainly: Induction of cell cycle arrest in human HL60 cells assessed as accumulation at subG1 phase at 1 uM incubated for 48 hrs by propidium iodide staining based flow cytometry (reference value: 2.5%). The format is functional.
For the next assay, the system named is Detroit 551. Put plainly: Cytotoxicity against human Detroit 551 cells incubated for 48 hrs by MTT assay. It is filed as cell-based. The note with it: Detroit 551, 48 h. In short, it runs like this: as §1
Assay [21] deals with HL-60. The assay can be described thus: Induction of cell cycle arrest in human HL60 cells assessed as accumulation at G0/G1 phase at 1 uM incubated for 48 hrs by propidium iodide staining based flow cytometry (reference value: 39.51%). The format is functional.
In assay [22] the test system is HL-60. Put plainly: Induction of cell cycle arrest in human HL60 cells assessed as accumulation at S phase at 5 uM incubated for 48 hrs by propidium iodide staining based flow cytometry (reference value: 43.72%). The format is functional.
In assay [23] the test system is HL-60. The assay can be described thus: Induction of apoptosis in human HL60 cells assessed as induction of AIF protein release into cytosol at 5 uM incubated for 24 hrs and 48 hrs by Western blotting method. The format is functional, cell-based.
The subject of assay [24] is HL-60. Put plainly: Induction of cell cycle arrest in human HL60 cells assessed as accumulation at S phase at 1 uM incubated for 48 hrs by propidium iodide staining based flow cytometry (reference value: 43.72%). It is filed as functional.
In assay [25] the test system is HL-60. Put plainly: Induction of apoptosis in human HL60 cells assessed as induction of cytochrome-c protein release into cytosol at 5 uM incubated for 24 hrs and 48 hrs by Western blotting method. It is filed as functional, cell-based.
The subject of assay [26] is HL-60. The assay can be described thus: Induction of apoptosis in human HL60 cells assessed as early apoptotic cells level at 5 uM incubated for 24 hrs by annexin V/propidium iodide staining based flow cytometry (reference value: 0%). It is filed as functional.
In assay [27] the test system is HL-60. Put plainly: Cytotoxicity against human HL60 cells incubated for 48 hrs by MTT assay. It is filed as functional, cell-based. Conditions: HL-60, 48 h. In short, it runs like this: as §1
The test system of assay [28] is HL-60. The assay can be described thus: Increase in FasL protein expression in human HL60 cells at 5 uM incubated for 24 hrs and 48 hrs by Western blotting method. It is filed as functional, cell-based. In short, it runs like this: as §2
Assay [29] has as its system HL-60. The assay can be described thus: Induction of cell cycle arrest in human HL60 cells assessed as accumulation at G0/G1 phase at 10 uM incubated for 48 hrs by propidium iodide staining based flow cytometry (reference value: 39.51%). The format is functional.
For assay [30], the system named is HL-60. Put plainly: Induction of cell cycle arrest in human HL60 cells assessed as accumulation at subG1 phase incubated for 48 hrs by propidium iodide staining based flow cytometry. It is filed as functional.
The subject of assay [31] is HL-60. Put plainly: Induction of apoptosis in human HL60 cells assessed as upregulation of caspase-3 protein expression at 5 uM incubated for 24 hrs and 48 hrs by Western blotting method. The format is functional, cell-based. The method, boiled down: as §2
For assay [32], the system named is HL-60. The assay can be described thus: Induction of apoptosis in human HL60 cells assessed as early apoptotic cells level at 5 uM incubated for 48 hrs by annexin V/propidium iodide staining based flow cytometry (reference value: 0%). The format is functional.
Assay [33] has as its system HL-60. The assay can be described thus: Induction of apoptosis in human HL60 cells assessed as late apoptotic cells level at 5 uM incubated for 24 hrs by annexin V/propidium iodide staining based flow cytometry (reference value: 0.4%). It is filed as functional.
Assay [34] relates to HL-60. Put plainly: Increase in DR4 protein expression in human HL60 cells at 5 uM incubated for 24 hrs and 48 hrs by Western blotting method. The format is functional, cell-based. In short, it runs like this:
as §2

Assay [35] deals with HL-60. Put plainly: Induction of cell cycle arrest in human HL60 cells assessed as accumulation at G0/G1 phase at 5 uM incubated for 48 hrs by propidium iodide staining based flow cytometry (reference value: 39.51%). The format is functional.
Assay [36] has as its system HL-60. The assay can be described thus: Induction of apoptosis in human HL60 cells assessed as induction of PARP cleavage at 5 uM incubated for 24 hrs and 48 hrs by Western blotting method. The format is functional, cell-based. In short, it runs like this:
as §2

The subject of assay [37] is HL-60. The assay can be described thus: Increase in TRAIL protein expression in human HL60 cells at 5 uM incubated for 24 hrs and 48 hrs by Western blotting method. It is filed as functional, cell-based. The method, boiled down:
as §2

In assay [38] the test system is HL-60. The assay can be described thus: Induction of apoptosis in human HL60 cells assessed as upregulation of caspase-9 protein expression at 5 uM incubated for 24 hrs and 48 hrs by Western blotting method. It is filed as functional, cell-based. In short, it runs like this:
as §2

Assay [39] relates to HL-60. The assay can be described thus: Induction of cell cycle arrest in human HL60 cells assessed as accumulation at G2/M phase at 1 uM incubated for 48 hrs by propidium iodide staining based flow cytometry (reference value: 16.77%). The format is functional.
Assay [40] concerns HL-60. The assay can be described thus: Induction of cell morphology changes in human HL60 cells assessed as induction of appearance apoptotic bodies at 5 uM incubated for 24 hrs by a phase-contrast microscopy. The format is functional, cell-based. In short, it runs like this: as §3

Calls of active or inactive are those of the source. The calls are words filed in the database; no cut-off is given here.

Turning to `COc1cc(Cn2c3ccc(C(C)=O)cc3c3cccnc32)cc(OC)c1OC`, the IC50 came to 0.03 µM in the assay on HL-60 [1] and 0.52 µM in the assay on COLO 205 [2].

In the assay with MCF7, `OCc1ccc2c(c1)c1ccccc1n2Cc1ccc(Cl)nc1` displayed a 50% inhibitory concentration (IC50) of 20 µM.

For the molecule `COc1ccccc1Cn1c2ccccc2c2cc(C(=O)O)ncc21`, the 50% inhibitory concentration (IC50) in the assay with SK-OV-3 was 21.4 µM; in assay [4] it was 6.7 µM; in the assay with A498, 7.5 µM; in the assay with COLO 205 [11], 32.5 µM; in assay [12], 12.6 µM; in assay [18], 8 µM. Also, the half-maximal inhibitory concentration (IC50) was greater than 100 µM in the assay on Detroit 551 and 4 µM in the assay on HL-60 [27]. Besides, the Activity in the assay with HL-60 [3] is recorded as 12.42%; in the assay with HL-60 [9], 39.4%; in the assay on HL-60 [14], 4.98%; in the assay on HL-60 [15] it was 38.6%; in the assay on HL-60 [16] it was 17.79%; in the assay with HL-60 [17] it was 14.55%. In addition, the Activity is recorded as 9.83% with HL-60 [20]; 34.67% in the assay on HL-60 [21]; 50.19% in the assay with HL-60 [22]; 49.22% in the assay on HL-60 [24]; 37.9% in the assay on HL-60 [26]; 55.62% in the assay on HL-60 [29]. The Activity result in the assay with HL-60 [30] was “Dose-dependent effect”; in the assay on HL-60 [32], 46.6%; in the assay on HL-60 [33], 27.9%; in the assay on HL-60 [35], 37.39%; with HL-60 [39], 16.11%. Moreover, the outcome with HL-60 [5], with HL-60 [13], with HL-60 [28], in the assay with HL-60 [34] and with HL-60 [37] was inactive. For the same molecule, the outcome with HL-60 [6], in the assay with HL-60 [7], with HL-60 [8], in the assay with HL-60 [10], in the assay on HL-60 [19] and with HL-60 [23] was Active. The result in the assay with HL-60 [25], in the assay on HL-60 [31], with HL-60 [36], in the assay on HL-60 [38] and in the assay on HL-60 [40] was Active.

A word on the IC50: it is the concentration that gives 50% inhibition. A higher IC50 goes with lower potency.
